Here are results for 13 compounds from ChEMBL document CHEMBL1125326, “Potent gonadotropin releasing hormone antagonists with low histamine-releasing activity” (J Med Chem, 1992).

Usually EC50 stands for the concentration that produces a half-maximal response. A low value points to an effect from little substance.

SMILES strings stand for the structures. Converted amounts (≈) assume the structure as drawn. Non-standard residues stand in square brackets, D forms with d. Residues, ends and D or L forms follow the SMILES beside them. d(hArg(Et2)) = CCN=C(NCC)NCCCC[C@@H](N)C(=O)O; dPhe(4-Cl) = N[C@H](Cc1ccc(Cl)cc1)C(=O)O; dPhe(4-F) = N[C@H](Cc1ccc(F)cc1)C(=O)O; d2Nal = N[C@H](Cc1ccc2ccccc2c1)C(=O)O

The test system of experiment [1] is Rattus norvegicus. The experiment is described as follows: Evaluated for the anti-ovulatory activity (rats were injected subcutaneously at noon on proestrus). The class given is functional. The gist of the method:
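Female rats with at least two consecutive normal 4-day cycles, confirmed by vaginal lavage cytology, were dosed once s.c. at noon on proestrus in 50% propylene glycol/0.9% saline. On the morning of expected estrus, the oviducts were examined for ovulated eggs, which were counted. The effective dose came from % females ovulating plotted against log dose, usually with ≥3 dose groups (10 rats per group total).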

Experiment [2] is filed under the species Rattus norvegicus. The experiment can be described thus: Evaluated for the release of histamine in rats (based on 10 animals per dose group). The class given is functional, organism-based.

`CC(=O)N[C@H](Cc1ccc2ccccc2c1)C(=O)N[C@H](Cc1ccc(F)cc1)C(=O)N[C@H](Cc1cccnc1)C(=O)N[C@@H](CO)C(=O)N[C@@H](CCCN=C(N)N)C(=O)N[C@H](Cc1cccnc1)C(=O)N[C@@H](CC(C)C)C(=O)N[C@@H](CCCCNC1=NCCCN1)C(=O)N1CCC[C@H]1C(=O)N[C@H](C)C(N)=O` came in with an ED50 with Rattus norvegicus [1] of 0.5 µg. This compound also showed an EC50 in the experiment filed under Rattus norvegicus [2] of 6.2 µg/mL (≈ 4.27 µM).

In the experiment with Rattus norvegicus [1], `CC(=O)N[C@H](Cc1ccc2ccccc2c1)C(=O)N[C@H](Cc1ccc(Cl)cc1)C(=O)N[C@H](Cc1cccnc1)C(=O)N[C@@H](CO)C(=O)N[C@@H](Cc1ccc(O)cc1)C(=O)N[C@H](Cc1cccnc1)C(=O)N[C@@H](CC(C)C)C(=O)N[C@@H](CCCCNC1=NCCCN1)C(=O)N1CCC[C@H]1C(=O)N[C@H](C)C(N)=O` had an ED50 of 0.68 µg. Besides, in the experiment listed under Rattus norvegicus [2], the EC50 was 20 µg/mL (≈ 13.5 µM).

For the compound `CC/N=C(\NCC)NCCCC[C@H](NC(=O)[C@H](CC(C)C)NC(=O)[C@@H](Cc1c[nH]c2ccccc12)NC(=O)[C@H](Cc1ccc(O)cc1)NC(=O)[C@H](CO)NC(=O)[C@@H](Cc1c[nH]c2ccccc12)NC(=O)[C@@H](Cc1ccc(Cl)cc1)NC(=O)[C@@H](Cc1ccc2ccccc2c1)NC(C)=O)C(=O)N1CCC[C@H]1C(=O)N[C@H](C)C(N)=O`, the ED50 with Rattus norvegicus [1] was about 0.9 µg. Further, the EC50 in the experiment listed under Rattus norvegicus [2] worked out at 16 µg/mL (≈ 10.2 µM).

As for `CC(=O)N[C@H](Cc1ccc2ccccc2c1)C(=O)N[C@H](Cc1ccc(Cl)cc1)C(=O)N[C@H](Cc1c[nH]c2ccccc12)C(=O)N[C@@H](CO)C(=O)N[C@@H](CCCN=C(N)N)C(=O)N[C@H](Cc1c[nH]c2ccccc12)C(=O)N[C@@H](CC(C)C)C(=O)N[C@@H](CCCCNC1=NCCCN1)C(=O)N1CCC[C@H]1C(=O)N[C@H](C)C(N)=O`, the ED50 in the experiment with Rattus norvegicus [1] was over 2 µg. Also, the EC50 in the experiment listed under Rattus norvegicus [2] turned out to be 0.81 µg/mL (≈ 0.524 µM).

`CC/N=C(\NCC)NCCCC[C@@H](NC(=O)[C@H](Cc1ccc(O)cc1)NC(=O)[C@H](CO)NC(=O)[C@@H](Cc1cccnc1)NC(=O)[C@@H](Cc1ccc(Cl)cc1)NC(=O)[C@@H](Cc1ccc2ccccc2c1)NC(C)=O)C(=O)N[C@@H](Cc1ccccc1)C(=O)N[C@@H](CCCN=C(N)N)C(=O)N1CCC[C@H]1C(=O)N[C@H](C)C(N)=O`: the ED50 with Rattus norvegicus [1] turned out to be 0.5 µg. In the experiment filed under Rattus norvegicus [2], the EC50 is under 0.01 µg/mL.

In the experiment on Rattus norvegicus [1], `CC(=O)N[C@H](Cc1ccc2ccccc2c1)C(=O)N[C@H](Cc1ccc(Cl)cc1)C(=O)N[C@H](Cc1cccnc1)C(=O)N[C@@H](CO)C(=O)N[C@@H](Cc1ccc(O)cc1)C(=O)N[C@H](CCCCNC1=NCCCN1)C(=O)N[C@@H](CC(C)C)C(=O)N[C@@H](CCCCNC1=NCCCN1)C(=O)N1CCC[C@H]1C(=O)N[C@H](C)C(N)=O` had an ED50 of about 0.6 µg. For the same compound, in the experiment listed under Rattus norvegicus [2], a half-maximal response (EC50) required 1.33 µg/mL (≈ 0.865 µM).

Turning to `CC(=O)N[C@H](Cc1ccc2ccccc2c1)C(=O)N[C@H](Cc1ccc(Cl)cc1)C(=O)N[C@H](Cc1c[nH]c2ccccc12)C(=O)N[C@@H](CO)C(=O)N[C@@H](Cc1ccc(O)cc1)C(=O)N[C@H](CCCCNC1=NCCCN1)C(=O)N[C@@H](CC(C)C)C(=O)N[C@@H](CCCCN=C(N)N)C(=O)N1CCC[C@H]1C(=O)N[C@H](C)C(N)=O`, in the experiment on Rattus norvegicus [1], the ED50 was 0.56 µg. This compound showed an EC50 in the experiment filed under Rattus norvegicus [2] of 0.41 µg/mL (≈ 0.267 µM).

Compound `CC/N=C(\NCC)NCCCC[C@H](NC(=O)[C@H](CC(C)C)NC(=O)[C@@H](Cc1cccnc1)NC(=O)[C@H](Cc1ccc(O)cc1)NC(=O)[C@H](CO)NC(=O)[C@@H](Cc1cccnc1)NC(=O)[C@@H](Cc1ccc(Cl)cc1)NC(=O)[C@@H](Cc1ccc2ccccc2c1)NC(C)=O)C(=O)N1CCC[C@H]1C(=O)N[C@H](C)C(N)=O` displayed an ED50 in the experiment with Rattus norvegicus [1] of 0.6 µg. The EC50 in the experiment filed under Rattus norvegicus [2] was found to be 196 µg/mL (≈ 131 µM).

In the case of `CC(=O)N[C@H](Cc1ccc2ccccc2c1)C(=O)N[C@H](Cc1ccc(Cl)cc1)C(=O)N[C@H](Cc1cccnc1)C(=O)N[C@@H](CO)C(=O)N[C@@H](CCCN=C(N)N)C(=O)N[C@H](Cc1cccnc1)C(=O)N[C@@H](CC(C)C)C(=O)N[C@@H](CCCCNC1=NCCCN1)C(=O)N1CCC[C@H]1C(=O)N[C@H](C)C(N)=O`, the ED50 in the experiment with Rattus norvegicus [1] was 0.295 µg. The compound also registered an EC50 in the experiment listed under Rattus norvegicus [2] of 1.5 µg/mL (≈ 1.02 µM).

`CC/N=C(\NCC)NCCCC[C@H](NC(=O)[C@H](CC(C)C)NC(=O)[C@@H](Cc1cccnc1)NC(=O)[C@H](CCCN=C(N)N)NC(=O)[C@H](CO)NC(=O)[C@@H](Cc1cccnc1)NC(=O)[C@@H](Cc1ccc(Cl)cc1)NC(=O)[C@@H](Cc1ccc2ccccc2c1)NC(C)=O)C(=O)N1CCC[C@H]1C(=O)N[C@H](C)C(N)=O`: the ED50 in the experiment with Rattus norvegicus [1] is 0.425 µg. A half-maximal effect in the experiment listed under Rattus norvegicus [2] (EC50) was put at 23.6 µg/mL (≈ 15.9 µM).

The compound `CCCC/N=C(/N)NCCCC[C@@H](NC(=O)[C@H](Cc1ccc(O)cc1)NC(=O)[C@H](CO)NC(=O)[C@@H](Cc1cccnc1)NC(=O)[C@@H](Cc1ccc(F)cc1)NC(=O)[C@@H](Cc1ccc2ccccc2c1)NC(C)=O)C(=O)N[C@@H](CC(C)C)C(=O)N[C@@H](CCCCN=C(NCC(F)(F)F)NCC(F)(F)F)C(=O)N1CCC[C@H]1C(=O)N[C@H](C)C(N)=O` displayed an ED50 in the experiment on Rattus norvegicus [1] of 1 µg. The compound further yielded an EC50 in the experiment filed under Rattus norvegicus [2] of 59 µg/mL (≈ 35.5 µM).

The compound `CCNC(=NCCCC[C@@H](NC(=O)[C@H](Cc1ccc(O)cc1)NC(=O)[C@H](CO)NC(=O)[C@@H](Cc1c[nH]c2ccccc12)NC(=O)[C@@H](Cc1ccc(Cl)cc1)NC(=O)[C@@H](Cc1ccc2ccccc2c1)NC(C)=O)C(=O)N[C@@H](CC(C)C)C(=O)N[C@@H](CCCN=C(N)N)C(=O)N1CCC[C@H]1C(=O)N[C@H](C)C(N)=O)NCC` (Ac-[d2Nal][dPhe(4-Cl)][dW]SY[d(hArg(Et2))]LRP[dA]-NH2) had an ED50 in the experiment with Rattus norvegicus [1] of about 0.6 µg. In the experiment filed under Rattus norvegicus [2], the 50% effective concentration (EC50) is 0.18 µg/mL (≈ 0.117 µM).

Compound `CC(=O)N[C@H](Cc1ccc2ccccc2c1)C(=O)N[C@H](Cc1ccc(F)cc1)C(=O)N[C@H](Cc1c[nH]c2ccccc12)C(=O)N[C@@H](CO)C(=O)N[C@@H](Cc1ccc(O)cc1)C(=O)N[C@H](CCCN=C(N)N)C(=O)N[C@@H](CC(C)C)C(=O)N[C@@H](CCCN=C(N)N)C(=O)N1CCC[C@H]1C(=O)NCC(N)=O` (Ac-[d2Nal][dPhe(4-F)][dW]SY[dR]LRPG-NH2) displayed an ED50 in the experiment with Rattus norvegicus [1] of 2.4 µg. Moreover, the midpoint of the response in the experiment listed under Rattus norvegicus [2], the EC50, lay at 0.51 µg/mL (≈ 0.355 µM).
